Assay [1] deals with Enterococcus faecalis. The assay can be described thus: Antibacterial activity against vancomycin-resistant Enterococcus faecalis NCTC 12201 after 20 hrs by broth microdilution method. In kind it is functional. The following applies: NCTC 12201, 20 h. Summed up: (§1)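 Broth microdilution in Tryptic Soy Broth; growth read as OD600 after 20 h. MIC taken as the lowest drug concentration giving OD600 below 0.1. Run in triplicate.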
(Broth dilution looks for growth in wells or tubes with falling amounts of substance.)

The test system of another assay is Enterococcus faecium. Nature of the assay: Antibacterial activity against vancomycin-resistant Enterococcus faecium NCTC 12204 after 20 hrs by broth microdilution method. Format: functional. The following applies: NCTC 12204, 20 h. The gist of the method: as §1
The subject of assay [2] is Enterococcus faecalis. Nature of the assay: Antibacterial activity against vancomycin-sensitive Enterococcus faecalis NCTC 775 after 20 hrs by broth microdilution method. The following applies: NCTC 775, 20 h. In kind it is functional. The gist of the method:
(§2)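 Broth microdilution in Tryptic Soy Broth, done in triplicate. Growth was read as OD600 after 20 h. MIC is the lowest drug concentration giving OD600 below 0.1.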

Assay [3] relates to Staphylococcus aureus. The assay can be described thus: Antibacterial activity against methicillin-resistant Staphylococcus aureus EMRSA-15 after 20 hrs by broth microdilution method. In kind it is functional. The note with it: EMRSA-15, 20 h. The gist of the method: as §1
For assay [4], the system named is Staphylococcus aureus. The assay can be described thus: Antibacterial activity against methicillin-resistant Staphylococcus aureus MRSA252 after 20 hrs by broth microdilution method. The note with it: MRSA252, 20 h. Format: functional. Summed up:
as §1

Assay [5] has as its system Staphylococcus aureus. Nature of the assay: Antibacterial activity against methicillin-sensitive Staphylococcus aureus ATCC 9144 after 20 hrs by broth microdilution method. In kind it is functional. The note with it: ATCC 9144, 20 h. Summed up: as §2
For assay [6], the system named is Staphylococcus aureus. The assay can be described thus: Inhibition of Staphylococcus aureus DNA gyrase assessed as reduction in pNO1 supercoiling at 0.5 ug/mL by fluorescent dye-based assay. Summed up:
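Supercoiling plate assay run per the kit instructions. S. aureus gyrase was incubated with compound and plasmid pNO1. Negatively supercoiled plasmid was captured by a triplex-forming oligonucleotide, stained with a fluorescent dye and read by fluorescence (excitation 485 nm). Percent inhibition was reported.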

The subject of assay [7] is Staphylococcus aureus. The assay can be described thus: Bactericidal activity against methicillin-resistant Staphylococcus aureus EMRSA-15 assessed as time required to kill bacteria by >6 log10CFU/ml at 4 times MIC by Miles Misra dilution method. Format: functional. The gist of the method: (§3)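 Flasks of TSB inoculated at ~10^6 cfu/mL, compound added at 4 × MIC, shaken at 200 rpm and 37 °C. Samples taken at 1, 2, 4, 6 and 24 h and plated by Miles Misra dilution for CFU/mL. Bactericidal means a loss of >3 log CFU/mL. Three independent repeats, error bars SD.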

Assay [8] deals with Enterococcus faecalis. Nature of the assay: Bactericidal activity against vancomycin-resistant Enterococcus faecalis NCTC 12201 assessed as time required to kill bacteria by <3 log10CFU/ml at 4 times MIC by Miles Misra dilution method. In kind it is functional. The gist of the method: as §3
The test system of assay [9] is Staphylococcus aureus. The assay can be described thus: Bactericidal activity against methicillin-resistant Staphylococcus aureus EMRSA-15 assessed as time required to kill bacteria by 3 log10CFU/ml at 4 times MIC by Miles Misra dilution method. In kind it is functional. The gist of the method:
as §3

Take `C[C@H]1COc2c(N3CCN(C)CC3)c(F)cc3c(=O)c(C(=O)O)cn1c23.C[C@H]1COc2c(N3CCN(C)CC3)c(F)cc3c(=O)c(C(=O)O)cn1c23.O` [LEVOFLOXACIN]: the MIC against Enterococcus faecalis [1] stood at 1 µg/mL; against Enterococcus faecium it was 0.5 µg/mL; against Enterococcus faecalis [2] it was 1 µg/mL; against Staphylococcus aureus [3] it was 8 µg/mL; with Staphylococcus aureus [4], 8 µg/mL; in the assay with Staphylococcus aureus [5], 0.12 µg/mL. The inhibition with Staphylococcus aureus [6] amounted to 57.9%. Also, the values for the Time in the assay on Staphylococcus aureus [7], in the assay on Enterococcus faecalis [8] and with Staphylococcus aureus [9] were 24 h, 24 h and 6 h, respectively.

As usually defined, the MIC is the lowest concentration that inhibits growth of the organism. Higher therefore signals a need for much substance. As a reminder, the inhibition is the relative decrease from the control value, in per cent.

For the origin of these results see ChEMBL document CHEMBL4011643, “Triaryl Benzimidazoles as a New Class of Antibacterial Agents against Resistant Pathogenic Microorganisms” (J Med Chem, 2017).
